Laboratory results: ChEMBL document CHEMBL5653631, “A Potent and Selective ULK1 Inhibitor Suppresses Autophagy and Sensitizes Cancer Cells to Nutrient Stress” (iScience, 2018)
Each block holds one compound with its values, some of them ahead of it.

How the values were obtained:
[1] = biological target: T1, Cytoplasmic tyrosine-protein kinase BMX (Homo sapiens) (UniProt P51813); assay: Inhibition of human recombinant BMX at 500 nM in presence of ATP by radiometric assay relative to control
T1 sequence (whole entry): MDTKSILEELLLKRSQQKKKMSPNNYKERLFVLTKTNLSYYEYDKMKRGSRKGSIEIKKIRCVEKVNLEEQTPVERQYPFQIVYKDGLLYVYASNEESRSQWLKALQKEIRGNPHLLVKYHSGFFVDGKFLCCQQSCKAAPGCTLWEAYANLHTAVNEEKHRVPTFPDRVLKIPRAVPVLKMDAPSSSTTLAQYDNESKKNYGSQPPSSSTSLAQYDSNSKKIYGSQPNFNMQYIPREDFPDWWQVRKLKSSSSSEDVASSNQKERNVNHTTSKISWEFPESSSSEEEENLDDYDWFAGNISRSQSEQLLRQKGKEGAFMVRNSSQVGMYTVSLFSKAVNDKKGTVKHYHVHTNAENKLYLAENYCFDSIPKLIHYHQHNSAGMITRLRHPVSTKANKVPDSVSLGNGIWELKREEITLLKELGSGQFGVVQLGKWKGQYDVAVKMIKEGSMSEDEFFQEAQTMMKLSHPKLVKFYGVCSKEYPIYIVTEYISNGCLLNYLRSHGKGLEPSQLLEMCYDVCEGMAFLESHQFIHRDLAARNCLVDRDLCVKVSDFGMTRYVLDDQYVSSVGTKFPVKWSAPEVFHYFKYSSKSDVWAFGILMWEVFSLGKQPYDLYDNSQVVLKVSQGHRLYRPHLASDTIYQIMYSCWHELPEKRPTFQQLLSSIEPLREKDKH
Summary of the method: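 Part of a radiometric in vitro activity panel of 327 recombinant human kinases. Each kinase was tested in duplicate at one inhibitor concentration. Activity remaining was expressed as a percentage of the vehicle control, and percent inhibition was taken as 100 minus that value.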

[2] = biological target: Serine/threonine-protein kinase D2 (Homo sapiens) (UniProt Q9BZL6); assay: Inhibition of human recombinant PKD2 at 15 nM related to control ULK1
Sequence of Serine/threonine-protein kinase D2 (Homo sapiens) (Q9BZL6 whole entry, looked up): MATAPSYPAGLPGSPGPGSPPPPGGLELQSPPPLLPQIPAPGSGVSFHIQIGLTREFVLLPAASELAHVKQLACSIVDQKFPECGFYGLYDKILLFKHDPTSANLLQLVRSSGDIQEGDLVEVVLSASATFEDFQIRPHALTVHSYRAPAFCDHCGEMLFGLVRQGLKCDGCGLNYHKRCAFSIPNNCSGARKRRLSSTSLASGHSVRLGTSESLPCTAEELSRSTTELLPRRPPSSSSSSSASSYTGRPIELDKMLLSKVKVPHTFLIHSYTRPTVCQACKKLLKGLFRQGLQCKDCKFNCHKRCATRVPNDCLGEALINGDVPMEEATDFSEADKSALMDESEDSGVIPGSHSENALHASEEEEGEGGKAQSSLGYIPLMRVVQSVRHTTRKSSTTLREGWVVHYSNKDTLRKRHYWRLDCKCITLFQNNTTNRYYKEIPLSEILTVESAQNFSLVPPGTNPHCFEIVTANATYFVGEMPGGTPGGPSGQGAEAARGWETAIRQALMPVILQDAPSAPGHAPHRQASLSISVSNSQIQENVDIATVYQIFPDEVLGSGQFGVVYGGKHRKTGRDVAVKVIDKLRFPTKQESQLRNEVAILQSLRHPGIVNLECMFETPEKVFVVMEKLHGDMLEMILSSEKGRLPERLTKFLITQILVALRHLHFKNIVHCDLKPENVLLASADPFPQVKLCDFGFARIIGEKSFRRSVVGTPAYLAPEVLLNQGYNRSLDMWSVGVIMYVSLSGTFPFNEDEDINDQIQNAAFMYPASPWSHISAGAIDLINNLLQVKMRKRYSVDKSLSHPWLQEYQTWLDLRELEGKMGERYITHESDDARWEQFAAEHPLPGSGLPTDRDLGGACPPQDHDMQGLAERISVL

[3] = biological target: T2, Serine/threonine-protein kinase DCLK3 (Homo sapiens) (UniProt Q9C098); assay: Inhibition of human recombinant DCAMKL3 at 15 nM related to control ULK1
T2 sequence (whole entry): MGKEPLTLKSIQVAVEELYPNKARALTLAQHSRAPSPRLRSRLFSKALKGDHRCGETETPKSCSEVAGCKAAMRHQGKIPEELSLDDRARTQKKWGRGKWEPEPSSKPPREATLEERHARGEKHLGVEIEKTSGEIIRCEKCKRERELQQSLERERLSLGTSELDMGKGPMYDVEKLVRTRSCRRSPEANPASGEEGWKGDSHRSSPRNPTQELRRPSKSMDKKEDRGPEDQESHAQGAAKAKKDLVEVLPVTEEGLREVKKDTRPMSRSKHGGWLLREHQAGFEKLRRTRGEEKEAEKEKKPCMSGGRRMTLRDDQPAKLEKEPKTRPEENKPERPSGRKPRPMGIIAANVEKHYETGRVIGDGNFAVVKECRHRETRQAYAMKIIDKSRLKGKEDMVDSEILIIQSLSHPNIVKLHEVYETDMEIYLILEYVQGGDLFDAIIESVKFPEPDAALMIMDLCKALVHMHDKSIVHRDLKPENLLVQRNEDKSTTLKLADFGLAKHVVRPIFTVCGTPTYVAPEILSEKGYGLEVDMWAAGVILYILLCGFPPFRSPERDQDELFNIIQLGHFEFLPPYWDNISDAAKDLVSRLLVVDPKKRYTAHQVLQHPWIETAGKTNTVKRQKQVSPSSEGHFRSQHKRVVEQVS

[4] = biological target: Serine/threonine-protein kinase SIK1 (Homo sapiens) (UniProt P57059); assay: Inhibition of human recombinant SIK at 15 nM in presence of ATP by radiometric assay relative to control
Sequence of Serine/threonine-protein kinase SIK1 (Homo sapiens) (P57059 whole entry): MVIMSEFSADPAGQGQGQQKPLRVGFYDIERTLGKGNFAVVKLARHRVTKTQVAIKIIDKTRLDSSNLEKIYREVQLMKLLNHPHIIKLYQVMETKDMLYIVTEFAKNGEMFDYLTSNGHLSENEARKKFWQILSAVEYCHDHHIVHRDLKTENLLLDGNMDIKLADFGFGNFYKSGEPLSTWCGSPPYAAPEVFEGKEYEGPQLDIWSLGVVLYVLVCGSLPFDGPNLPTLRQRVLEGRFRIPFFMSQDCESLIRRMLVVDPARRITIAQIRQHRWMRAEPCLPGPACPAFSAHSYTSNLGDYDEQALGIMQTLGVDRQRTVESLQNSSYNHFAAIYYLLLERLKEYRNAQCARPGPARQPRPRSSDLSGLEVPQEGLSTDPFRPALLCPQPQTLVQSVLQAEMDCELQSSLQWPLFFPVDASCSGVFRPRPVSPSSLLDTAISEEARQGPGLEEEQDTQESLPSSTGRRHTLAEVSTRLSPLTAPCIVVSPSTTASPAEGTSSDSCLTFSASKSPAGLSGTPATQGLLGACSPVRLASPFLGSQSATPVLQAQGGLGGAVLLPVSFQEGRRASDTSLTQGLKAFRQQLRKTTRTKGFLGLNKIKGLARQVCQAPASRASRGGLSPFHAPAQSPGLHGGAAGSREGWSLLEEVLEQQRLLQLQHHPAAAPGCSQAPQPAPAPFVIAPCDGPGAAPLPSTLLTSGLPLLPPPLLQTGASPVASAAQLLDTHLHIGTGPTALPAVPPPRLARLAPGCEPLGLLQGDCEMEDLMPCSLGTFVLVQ

[5] = biological target: T3, Serine/threonine-protein kinase Nek9 (Homo sapiens) (UniProt Q8TD19); assay: Inhibition of human recombinant NEK9 at 15 nM related to control ULK1
T3 sequence (whole entry): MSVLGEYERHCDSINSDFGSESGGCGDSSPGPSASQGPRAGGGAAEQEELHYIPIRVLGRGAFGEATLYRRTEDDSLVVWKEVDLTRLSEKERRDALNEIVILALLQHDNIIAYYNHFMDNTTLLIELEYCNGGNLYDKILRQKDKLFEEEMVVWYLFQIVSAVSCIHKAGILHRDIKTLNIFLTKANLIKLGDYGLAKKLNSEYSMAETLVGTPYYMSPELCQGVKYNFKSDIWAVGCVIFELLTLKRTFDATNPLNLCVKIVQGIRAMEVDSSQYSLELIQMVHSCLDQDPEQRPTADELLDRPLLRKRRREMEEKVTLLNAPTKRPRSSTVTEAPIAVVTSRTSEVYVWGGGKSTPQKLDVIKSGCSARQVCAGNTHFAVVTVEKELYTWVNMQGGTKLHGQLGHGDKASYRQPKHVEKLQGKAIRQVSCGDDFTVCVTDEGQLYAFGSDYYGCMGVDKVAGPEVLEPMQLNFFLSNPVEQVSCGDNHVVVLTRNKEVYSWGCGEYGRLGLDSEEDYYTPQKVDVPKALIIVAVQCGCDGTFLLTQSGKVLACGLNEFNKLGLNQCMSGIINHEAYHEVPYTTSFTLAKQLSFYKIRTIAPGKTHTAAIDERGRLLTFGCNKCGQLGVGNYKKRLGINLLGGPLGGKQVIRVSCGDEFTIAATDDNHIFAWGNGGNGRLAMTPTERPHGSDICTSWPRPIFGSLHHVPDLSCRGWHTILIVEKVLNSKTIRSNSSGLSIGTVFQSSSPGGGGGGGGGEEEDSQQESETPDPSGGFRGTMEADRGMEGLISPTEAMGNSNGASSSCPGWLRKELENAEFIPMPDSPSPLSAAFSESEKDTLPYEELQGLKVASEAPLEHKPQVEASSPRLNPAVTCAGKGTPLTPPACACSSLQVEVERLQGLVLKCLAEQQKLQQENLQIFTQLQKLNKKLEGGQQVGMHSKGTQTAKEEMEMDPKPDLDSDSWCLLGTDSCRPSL

[6] = biological target: Ribosomal protein S6 kinase alpha-1 (Homo sapiens) (UniProt Q15418); assay: Inhibition of human recombinant RSK1 at 15 nM in presence of ATP by radiometric assay relative to control
Sequence of Ribosomal protein S6 kinase alpha-1 (Homo sapiens) (Q15418 whole entry): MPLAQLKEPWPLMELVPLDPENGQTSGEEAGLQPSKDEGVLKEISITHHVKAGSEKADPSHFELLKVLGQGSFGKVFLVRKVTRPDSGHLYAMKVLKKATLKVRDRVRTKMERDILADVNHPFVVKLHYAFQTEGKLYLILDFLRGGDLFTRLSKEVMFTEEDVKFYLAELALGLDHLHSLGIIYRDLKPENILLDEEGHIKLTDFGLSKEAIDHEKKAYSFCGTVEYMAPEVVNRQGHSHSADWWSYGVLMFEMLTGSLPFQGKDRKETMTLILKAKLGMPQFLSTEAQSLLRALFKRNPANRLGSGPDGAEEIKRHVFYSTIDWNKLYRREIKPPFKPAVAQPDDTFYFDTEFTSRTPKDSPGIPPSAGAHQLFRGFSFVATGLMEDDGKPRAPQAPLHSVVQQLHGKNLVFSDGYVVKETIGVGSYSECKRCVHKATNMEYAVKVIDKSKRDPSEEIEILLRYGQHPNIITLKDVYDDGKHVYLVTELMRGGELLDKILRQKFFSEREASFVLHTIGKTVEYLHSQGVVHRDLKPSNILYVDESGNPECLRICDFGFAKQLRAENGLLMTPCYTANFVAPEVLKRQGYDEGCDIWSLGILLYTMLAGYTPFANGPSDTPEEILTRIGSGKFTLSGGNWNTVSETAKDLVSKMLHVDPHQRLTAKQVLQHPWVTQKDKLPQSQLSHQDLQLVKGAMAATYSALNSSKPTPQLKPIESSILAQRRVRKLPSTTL

[7] = biological target: Serine/threonine-protein kinase D2 (Homo sapiens) (UniProt Q9BZL6); assay: Inhibition of human recombinant PKD2 at 15 nM in presence of ATP by radiometric assay relative to control
[8] = biological target: High affinity nerve growth factor receptor (Homo sapiens) (UniProt P04629); assay: Inhibition of human recombinant TRKA at 40 nM related to control ULK1
Sequence of High affinity nerve growth factor receptor (Homo sapiens) (P04629 33-796 limits assumed): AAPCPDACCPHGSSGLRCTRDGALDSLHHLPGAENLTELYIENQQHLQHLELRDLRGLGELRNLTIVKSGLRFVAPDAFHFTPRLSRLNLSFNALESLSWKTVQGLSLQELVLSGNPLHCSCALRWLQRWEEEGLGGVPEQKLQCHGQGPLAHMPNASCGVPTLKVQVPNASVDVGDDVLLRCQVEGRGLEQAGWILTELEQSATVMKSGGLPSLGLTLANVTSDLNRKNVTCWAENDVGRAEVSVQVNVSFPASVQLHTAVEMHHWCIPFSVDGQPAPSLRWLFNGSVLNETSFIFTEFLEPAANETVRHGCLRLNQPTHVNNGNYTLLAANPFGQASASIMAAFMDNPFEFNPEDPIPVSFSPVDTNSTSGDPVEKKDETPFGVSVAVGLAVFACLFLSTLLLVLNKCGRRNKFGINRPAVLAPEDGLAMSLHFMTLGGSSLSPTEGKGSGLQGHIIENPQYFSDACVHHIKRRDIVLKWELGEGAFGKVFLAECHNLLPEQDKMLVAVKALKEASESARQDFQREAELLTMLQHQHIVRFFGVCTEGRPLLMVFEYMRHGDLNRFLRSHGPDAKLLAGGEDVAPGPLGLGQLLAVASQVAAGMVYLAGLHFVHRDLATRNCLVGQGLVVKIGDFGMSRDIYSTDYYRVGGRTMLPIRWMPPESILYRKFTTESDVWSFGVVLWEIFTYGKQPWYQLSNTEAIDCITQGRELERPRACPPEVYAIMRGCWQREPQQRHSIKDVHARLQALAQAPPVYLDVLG

[9] = biological target: Calcium/calmodulin-dependent protein kinase type II subunit alpha (Homo sapiens) (UniProt Q9UQM7); assay: Inhibition of human recombinant CaMK2a at 40 nM in presence of ATP by radiometric assay relative to control
Sequence of Calcium/calmodulin-dependent protein kinase type II subunit alpha (Homo sapiens) (Q9UQM7 whole entry): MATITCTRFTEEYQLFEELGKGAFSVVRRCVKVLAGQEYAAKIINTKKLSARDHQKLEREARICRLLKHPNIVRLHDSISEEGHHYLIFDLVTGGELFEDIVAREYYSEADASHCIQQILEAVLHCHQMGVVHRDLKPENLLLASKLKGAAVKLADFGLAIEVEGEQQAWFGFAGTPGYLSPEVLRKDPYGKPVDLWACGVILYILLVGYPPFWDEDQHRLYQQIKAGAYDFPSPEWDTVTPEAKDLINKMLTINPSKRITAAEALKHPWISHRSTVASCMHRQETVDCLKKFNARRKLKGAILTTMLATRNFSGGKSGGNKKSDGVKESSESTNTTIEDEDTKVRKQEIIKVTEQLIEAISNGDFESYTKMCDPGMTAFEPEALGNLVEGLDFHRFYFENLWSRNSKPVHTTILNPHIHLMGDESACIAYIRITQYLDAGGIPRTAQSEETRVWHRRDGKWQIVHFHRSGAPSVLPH

inhibition [1]: 16%
SMILES: CNC(=O)c1ccccc1Oc1nc(Nc2cc(OC)c(OC)c(OC)c2)ncc1Br

fold change (FC) [2]: 0 | fold change (FC) [3]: 0.4 | inhibition [4]: 74% | inhibition [6]: 23% | inhibition [7]: 0%
SMILES: CC(C)[C@H](NC(=O)c1cc(-c2cnn3cc(-c4ccc(OCCN5CCCCC5)cc4)cnc23)cs1)C(F)(F)F
fold change (FC) [5]: 0.25

fold change (FC) [8]: 0 | inhibition [9]: 0%
SMILES: O=C(N[C@@H](C1CC1)C(F)(F)F)c1cc(-c2cnn3cc(-c4ccc(F)cc4)cnc23)cs1
